According to ChEMBL document CHEMBL1154676, “Synthetic mRNA splicing modulator compounds with in vivo antitumor activity” (J Med Chem, 2009):

What was measured:
[1] = Cytotoxicity against HFF/tert2 after 72 hrs by XTT assay; set-up: species or system Homo sapiens
How it was run: (§1)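 Cells grown at 37 °C, 5% CO2; HFF in DMEM with 10% FBS, PrEC in prostate epithelial growth medium. Adherent lines seeded overnight, suspension lines same day; compounds diluted from DMSO stocks into media at various final concentrations, 72 h exposure. XTT reagent added 4 h, absorbance 490 nm (reference 690 nm). Growth as % of vehicle; IC50 from sigmoidal dose-response fit; mean ± SEM, three independent experiments.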

[2] = system: SW-620; experiment: Growth inhibition of human SW620 cells by sulforhodamine B assay; type: functional
[3] = Cytotoxicity against human SJ-GBM2 cells after 72 hrs by XTT assay; type: functional, cell-based; how it was run: as §1
[4] = system: SF-295; experiment: Growth inhibition of human SF295 cells by sulforhodamine B assay; type: functional
[5] = system: CAKI-1; experiment: Growth inhibition of human Caki1 cells by sulforhodamine B assay; type: functional
[6] = Cytotoxicity against human JeKo1 cells after 72 hrs by XTT assay; type: functional, cell-based; conditions: JeKo-1, 72 h; how it was run: as §1
[7] = system: Mus musculus; experiment: Toxicity in NOD/SCID mouse transplanted with human JeKo1 cells assessed as fatalities at 5 to 50 mg/kg, iv and po for 5 days; type: organism-based; set-up: dose 5-50 mg/kg, route oral; conditions: in vivo, 120 h
[8] = system: MDA-MB-468; experiment: Growth inhibition of human MDA-MB-468 cells by sulforhodamine B assay; type: functional
[9] = system: Mus musculus; experiment: Toxicity in NOD/SCID mouse assessed as amylase level at 5 to 50 mg/kg, iv and po for 5 days; type: organism-based; set-up: dose 5-50 mg/kg, route oral; conditions: in vivo, 120 h
[10] = system: HCT-15; experiment: Growth inhibition of human HCT15 cells by sulforhodamine B assay; type: functional
[11] = system: HFF; experiment: Cytotoxicity against HFF cells after 72 hrs by XTT assay; type: cell-based; conditions: Homo sapiens; how it was run: as §1
[12] = system: Mus musculus; experiment: Toxicity in NOD/SCID mouse assessed as albumin level at 5 to 50 mg/kg, iv and po for 5 days; type: organism-based; set-up: dose 5-50 mg/kg, route oral; conditions: in vivo, 120 h
[13] = system: MOLT-4; experiment: Cytotoxicity against human MOLT4 cells after 72 hrs by XTT assay; type: functional, cell-based; conditions: MOLT-4, 72 h; how it was run: as §1
[14] = system: Mus musculus; experiment: Toxicity in NOD/SCID mouse assessed as total protein level at 5 to 50 mg/kg, […] for 5 days; type: organism-based; set-up: dose 5-50 mg/kg; conditions: in vivo, po, 120 h
[15] = system: SK-MEL-2; experiment: Growth inhibition of human SK-MEL-2 cells by sulforhodamine B assay; type: functional
[16] = system: Malme-3M; experiment: Growth inhibition of human MALME-3M cells by sulforhodamine B assay; type: functional
[17] = system: PC-3; experiment: Cytotoxicity against human PC3 cells after 72 hrs by XTT assay; type: functional, cell-based; conditions: PC-3, 72 h; how it was run: as §1
[18] = system: Mus musculus; experiment: Toxicity in NOD/SCID mouse assessed as anemia at 5 to 50 mg/kg, iv and po for 5 days; type: organism-based; set-up: dose 5-50 mg/kg, route oral; conditions: in vivo, 120 h
[19] = system: Mus musculus; experiment: Toxicity in NOD/SCID mouse assessed as change in alkaline phosphatase level at 5 to 50 mg/kg, iv and po for 5 days; type: organism-based; set-up: dose 5-50 mg/kg, route oral; conditions: in vivo, 120 h
[20] = Cytotoxicity against human Rh41 cells after 72 hrs by XTT assay; type: functional, cell-based; conditions: Rh41, 72 h; how it was run: as §1
[21] = system: Mus musculus; experiment: Toxicity in NOD/SCID mouse assessed as leukopenia at 5 to 50 mg/kg, […] for 5 days; type: organism-based; set-up: dose 5-50 mg/kg; conditions: in vivo, po, 120 h
[22] = system: Mus musculus; experiment: Toxicity in NOD/SCID mouse assessed as weight loss at 5 to 50 mg/kg, iv and po for 5 days after 1 week; type: organism-based; set-up: dose 5-50 mg/kg, route oral; conditions: in vivo, 168 h
[23] = Cytotoxicity against human NB-EBc1 cells after 72 hrs by XTT assay; type: functional, cell-based; conditions: NB-EBc1, 72 h; how it was run: as §1
[24] = system: OVCAR-3; experiment: Growth inhibition of human OVCAR-3 cells by sulforhodamine B assay; type: functional
[25] = system: COLO 205; experiment: Growth inhibition of human COLO205 cells by sulforhodamine B assay; type: functional
[26] = system: NCI-H23; experiment: Growth inhibition of human NCI-H23 cells by sulforhodamine B assay; type: functional
[27] = system: MCF7; experiment: Growth inhibition of human MCF7 cells by sulforhodamine B assay; type: functional
[28] = system: SK-MEL-28; experiment: Growth inhibition of human SK-MEL-28 cells by sulforhodamine B assay; type: functional
[29] = system: MIA PaCa-2; experiment: Cytotoxicity against human MIAPaCa2 cells after 72 hrs by XTT assay; type: functional, cell-based; conditions: MIA PaCa-2, 72 h; how it was run: as §1
[30] = system: M14; experiment: Growth inhibition of human M14 cells by sulforhodamine B assay; type: functional
[31] = system: KM12; experiment: Growth inhibition of human KM12 cells by sulforhodamine B assay; type: functional
[32] = system: HCC 2998; experiment: Growth inhibition of human HCC2998 cells by sulforhodamine B assay; type: functional
[33] = system: MOLT-4; experiment: Growth inhibition of human MOLT4 cells by sulforhodamine B assay; type: functional
[34] = Growth inhibition of human MDA-MB-436 cells by sulforhodamine B assay; type: functional
[35] = system: Mus musculus; experiment: Toxicity in NOD/SCID mouse assessed as thrombocytopenia at 5 to 50 mg/kg, iv and po for 5 days; type: organism-based; set-up: dose 5-50 mg/kg, route oral; conditions: in vivo, 120 h
[36] = system: TK-10; experiment: Growth inhibition of human TK10 cells by sulforhodamine B assay; type: functional
[37] = Growth inhibition of human Hs 578T cells by sulforhodamine B assay; type: functional
[38] = system: SF-268; experiment: Growth inhibition of human SF268 cells by sulforhodamine B assay; type: functional
[39] = system: A549; experiment: Growth inhibition of human A549 cells by sulforhodamine B assay; type: functional
[40] = Cytotoxicity against human BT-3 cells after 72 hrs by XTT assay; type: functional, cell-based; conditions: BT-3, 72 h; how it was run: as §1
[41] = system: SK-OV-3; experiment: Growth inhibition of human SKOV3 cells by sulforhodamine B assay; type: functional
[42] = read-out: Log10GI50 (converted)
[43] = read-out: Log10LC50 (converted)

## CC(/C=C/[C@@H]1C[C@]2(CO2)CC(C)(C)O1)=C\C[C@H]1CC[C@@H](NC(=O)/C=C\[C@H](C)OC(=O)C(C)C)CC1
[1]
  IC50: 9690 nM
[2]; [42]
  GI50: 81.3 nM
[2]; [43]
  CC50: > 100000 nM
[2]; read-out: Log10TGI (converted)
  TGI: 12900 nM
[3]
  IC50: 900 nM
[4]; [42]
  GI50: 339 nM
[4]; [43]
  CC50: > 100000 nM
[4]; read-out: Log10TGI (converted)
  TGI: 2510 nM
[5]; [42]
  GI50: 302 nM
[5]; [43]
  CC50: > 100000 nM
[5]; read-out: Log10TGI (converted)
  TGI: 2140 nM
[6]
  IC50: 120 nM
[7]
  Activity: Non-toxic
[8]; [42]
  GI50: 741 nM
[8]; [43]
  CC50: > 100000 nM
[8]; read-out: Log10TGI (converted)
  TGI: 39800 nM
[9]
  Activity: Non-toxic
[10]; [42]
  GI50: 794 nM
[10]; [43]
  CC50: > 100000 nM
[10]; read-out: Log10TGI (converted)
  TGI: 34700 nM
[11]
  IC50: > 10000 nM
[12]
  Activity: Non-toxic
[13]
  IC50: 80 nM
[14]
  Activity: Non-toxic
[15]; [42]
  GI50: 257 nM
[15]; [43]
  CC50: > 100000 nM
[15]; read-out: Log10TGI (converted)
  TGI: 3550 nM
[16]; [42]
  GI50: 1380 nM
[16]; [43]
  CC50: > 100000 nM
[16]; read-out: Log10TGI (converted)
  TGI: 61700 nM
[17]
  IC50: 2200 nM
[18]
  Activity: Non-toxic
[19]
  Activity: Non-toxic
[20]
  IC50: 550 nM
[21]
  Activity: Non-toxic
[22]
  Activity: Non-toxic
[23]
  IC50: 660 nM
[24]; [42]
  GI50: 229 nM
[24]; [43]
  CC50: > 100000 nM
[24]; read-out: Log10TGI (converted)
  TGI: 3470 nM
[25]; [42]
  GI50: 263 nM
[25]; [43]
  CC50: > 100000 nM
[25]; read-out: Log10TGI (converted)
  TGI: 1120 nM
[26]; [42]
  GI50: 537 nM
[26]; [43]
  CC50: > 100000 nM
[26]; read-out: Log10TGI (converted)
  TGI: 33900 nM
[27]; [42]
  GI50: 25.1 nM
[27]; [43]
  CC50: > 100000 nM
[27]; read-out: Log10TGI (converted)
  TGI: 13800 nM
[28]; [42]
  GI50: 324 nM
[28]; [43]
  CC50: > 100000 nM
[28]; read-out: Log10TGI (converted)
  TGI: 6460 nM
[29]
  IC50: 1200 nM
[30]; [42]
  GI50: 229 nM
[30]; [43]
  CC50: > 100000 nM
[30]; read-out: Log10TGI (converted)
  TGI: 13800 nM
[31]; [42]
  GI50: 309 nM
[31]; [43]
  CC50: > 100000 nM
[31]; read-out: Log10TGI (converted)
  TGI: > 100000 nM
[32]; [42]
  GI50: 3470 nM
[32]; [43]
  CC50: > 100000 nM
[32]; read-out: Log10TGI (converted)
  TGI: > 100000 nM
[33]; [42]
  GI50: 47.9 nM
[33]; [43]
  CC50: > 100000 nM
[33]; read-out: Log10TGI (converted)
  TGI: 5620 nM
[34]; [42]
  GI50: 229 nM
[34]; [43]
  CC50: > 100000 nM
[34]; read-out: Log10TGI (converted)
  TGI: 16200 nM
[35]
  Activity: Non-toxic
[36]; [42]
  GI50: 457 nM
[36]; [43]
  CC50: > 100000 nM
[36]; read-out: Log10TGI (converted)
  TGI: 7940 nM
[37]; [42]
  GI50: 309 nM
[37]; [43]
  CC50: > 100000 nM
[37]; read-out: Log10TGI (converted)
  TGI: 45700 nM
[38]; [42]
  GI50: 263 nM
[38]; [43]
  CC50: > 100000 nM
[38]; read-out: Log10TGI (converted)
  TGI: > 100000 nM
[39]; [42]
  GI50: 912 nM
[39]; [43]
  CC50: > 100000 nM
[39]; read-out: Log10TGI (converted)
  TGI: > 100000 nM
[40]
  IC50: 4410 nM
[41]; [42]
  GI50: 912 nM
[41]; [43]
  CC50: > 100000 nM
[41]; read-out: Log10TGI (converted)
  TGI: > 100000 nM
